# Test system: not listed separately
# Assay: Volume of distribution at steady state in mouse at 1 mg/kg, iv
# Type: ADME, organism-based
# Set-up: dose 1 mg/kg, route intravenous
# Conditions: in vivo, read-out: Vdss
# Outline: (§1)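 Single intravenous dose in 10% N,N-dimethylacetamide, 10% ethanol, 30% propylene glycol, 50% water: 1 mg/kg mouse; 0.5 mg/kg rat, beagle dog, cynomolgus monkey. Plasma clearance also given as percent of hepatic blood flow.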
row,Vd [L/kg],SMILES
1,0.48,C[C@H](c1nc2ncccc2c(=O)n1-c1ccc(Cl)cc1)N(CC1CCS(=O)(=O)CC1)C(=O)Cc1ccc(F)c(C(F)(F)F)c1

# Test system: not listed separately
# Assay: Apparent oral bioavailability in Beagle dog at 2 mg/kg
# Type: ADME, organism-based, Canis lupus familiaris
# Conditions: in vivo, read-out: Fapp
row,bioavailability [%],SMILES
1,> 100,C[C@H](c1nc2ncccc2c(=O)n1-c1ccc(Cl)cc1)N(CC1CCS(=O)(=O)CC1)C(=O)Cc1ccc(F)c(C(F)(F)F)c1

# Test system: not listed separately
# Assay: Fraction unbound in rat plasma
# Type: ADME, cell-free
# Conditions: not given
row,fraction unbound,SMILES
1,0.061,C[C@H](c1nc2ncccc2c(=O)n1-c1ccc(Cl)cc1)N(CC1CCS(=O)(=O)CC1)C(=O)Cc1ccc(F)c(C(F)(F)F)c1

# Target: T1, C-X-C chemokine receptor type 3 (Homo sapiens, UniProt P49682)
# T1 sequence (P49682 whole entry): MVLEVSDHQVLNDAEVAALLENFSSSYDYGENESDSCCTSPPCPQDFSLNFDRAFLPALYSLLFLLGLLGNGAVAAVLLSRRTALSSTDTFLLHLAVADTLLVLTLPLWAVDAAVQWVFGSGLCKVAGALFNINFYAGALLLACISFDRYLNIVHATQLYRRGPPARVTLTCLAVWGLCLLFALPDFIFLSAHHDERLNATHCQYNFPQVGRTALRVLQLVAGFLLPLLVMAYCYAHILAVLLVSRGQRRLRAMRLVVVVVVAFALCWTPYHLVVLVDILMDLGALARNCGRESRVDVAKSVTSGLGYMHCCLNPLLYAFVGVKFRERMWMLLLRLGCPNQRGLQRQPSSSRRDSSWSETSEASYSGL
# Assay: Receptor occupancy of CXCR3 in human whole blood assessed as inhibition of ITAC binding by fluorescence quenching based FACS analysis
# Conditions: not given
row,IC50 [µM],SMILES
1,0.0098,C[C@H](c1nc2ncccc2c(=O)n1-c1ccc(Cl)cc1)N(CC1CCS(=O)(=O)CC1)C(=O)Cc1ccc(F)c(C(F)(F)F)c1

# Test system: not listed separately
# Assay: Half life in mouse at 1 mg/kg, iv
# Type: ADME, organism-based
# Set-up: dose 1 mg/kg, route intravenous
# Conditions: in vivo
# Outline: as §1
row,half-life [h],SMILES
1,4,C[C@H](c1nc2ncccc2c(=O)n1-c1ccc(Cl)cc1)N(CC1CCS(=O)(=O)CC1)C(=O)Cc1ccc(F)c(C(F)(F)F)c1

# Test system: Cynomolgus monkey
# Assay: Hepatic blood flow in cynomolgus monkey at 0.5 mg/kg, iv
# Type: ADME, organism-based, Macaca fascicularis, Liver
# Set-up: dose 0.5 mg/kg, route intravenous
# Conditions: in vivo
# Outline: as §1
row,QH [%],SMILES
1,3,C[C@H](c1nc2ncccc2c(=O)n1-c1ccc(Cl)cc1)N(CC1CCS(=O)(=O)CC1)C(=O)Cc1ccc(F)c(C(F)(F)F)c1

# Target: T1, C-X-C chemokine receptor type 3
# Assay: Displacement of [125I]-IP-10 from CXCR3 in presence of 100% human serum
# Conditions: not given
row,IC50 [µM],SMILES
1,0.012,C[C@H](c1nc2ncccc2c(=O)n1-c1ccc(Cl)cc1)N(CC1CCS(=O)(=O)CC1)C(=O)Cc1ccc(F)c(C(F)(F)F)c1

# Test system: Blood
# Assay: Drug level in C57BL/6 mouse blood at 3 mg/kg, sc after 1 hr
# Type: ADME, organism-based
# Set-up: dose 3 mg/kg, route subcutaneous
# Conditions: in vivo
# Outline: (§2)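 C57BL/6 mice given bleomycin intra-tracheally and dosed subcutaneously by osmotic mini-pump for 6 days; plasma collected to measure drug level, reported 1 h post dose.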
row,Drug uptake [mg/kg],SMILES
1,3.4,C[C@H](c1nc2ncccc2c(=O)n1-c1ccc(Cl)cc1)N(CC1CCS(=O)(=O)CC1)C(=O)Cc1ccc(F)c(C(F)(F)F)c1

# Test system: Rattus norvegicus
# Assay: Hepatic blood flow in rat at 0.5 mg/kg, iv
# Type: ADME, organism-based, Liver
# Set-up: dose 0.5 mg/kg, route intravenous
# Conditions: in vivo
# Outline: as §1
row,QH [%],SMILES
1,3,C[C@H](c1nc2ncccc2c(=O)n1-c1ccc(Cl)cc1)N(CC1CCS(=O)(=O)CC1)C(=O)Cc1ccc(F)c(C(F)(F)F)c1

# Test system: Canis familiaris
# Assay: Hepatic blood flow in Beagle dog at 0.5 mg/kg, iv
# Type: ADME, organism-based, Canis lupus familiaris, Liver
# Set-up: dose 0.5 mg/kg, route intravenous
# Conditions: in vivo
# Outline: as §1
row,QH [%],SMILES
1,82,C[C@H](c1nc2ncccc2c(=O)n1-c1ccc(Cl)cc1)N(CC1CCS(=O)(=O)CC1)C(=O)Cc1ccc(F)c(C(F)(F)F)c1

# Test system: PBL
# Assay: Toxicity in human PBL assessed as chromosomal aberrations at 7.81 to 1000 ug/mL in the presence of S9
# Type: cell-based
# Conditions: not given
# Outline: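 Cultured human peripheral blood lymphocytes exposed at 7.81–1000 μg/mL, with and without S9 metabolic activation; chromosomal aberrations scored.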
row,SMILES,Activity
1,C[C@H](c1nc2ncccc2c(=O)n1-c1ccc(Cl)cc1)N(CC1CCS(=O)(=O)CC1)C(=O)Cc1ccc(F)c(C(F)(F)F)c1,Non-toxic

# Test system: Mus musculus
# Assay: Inhibition of bleomycin-induced leukocyte migration into lungs in C57BL/6 mouse lung injury model by measuring cell count in bronchoalveolar lavage fluid at 1 mg/kg, sc administered for 6 days
# Type: functional
# Conditions: route subcutaneous
# Outline: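 C57BL/6 mice given one intra-tracheal instillation of bleomycin, 1 mg/kg; compound delivered subcutaneously by osmotic mini-pump from challenge day for 6 days; cells counted in bronchoalveolar lavage on day six.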
row,SMILES,EC [mg/kg]
1,C[C@H](c1nc2ncccc2c(=O)n1-c1ccc(Cl)cc1)N(CC1CCS(=O)(=O)CC1)C(=O)Cc1ccc(F)c(C(F)(F)F)c1,1

# Target: T1, C-X-C chemokine receptor type 3
# Assay: Displacement of [125I]-IP-10 from CXCR3
# Conditions: not given
row,IC50 [µM],SMILES
1,0.006,C[C@H](c1nc2ncccc2c(=O)n1-c1ccc(Cl)cc1)N(CC1CCS(=O)(=O)CC1)C(=O)Cc1ccc(F)c(C(F)(F)F)c1

# Target: T2, C-X-C chemokine receptor type 3 (Mus musculus, UniProt O88410)
# T2 sequence (O88410 whole entry): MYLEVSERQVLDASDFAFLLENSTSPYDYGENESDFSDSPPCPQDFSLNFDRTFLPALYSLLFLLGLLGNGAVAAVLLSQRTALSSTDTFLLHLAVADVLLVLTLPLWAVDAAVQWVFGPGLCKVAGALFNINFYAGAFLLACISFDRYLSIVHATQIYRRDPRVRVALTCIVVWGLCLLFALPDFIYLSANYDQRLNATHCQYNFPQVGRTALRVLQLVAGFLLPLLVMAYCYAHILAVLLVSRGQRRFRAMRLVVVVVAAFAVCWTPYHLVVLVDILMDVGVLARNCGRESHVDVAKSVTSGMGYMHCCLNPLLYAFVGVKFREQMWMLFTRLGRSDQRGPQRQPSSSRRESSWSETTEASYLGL
# Assay: Receptor occupancy of CXCR3 in mouse whole blood assessed as inhibition of ITAC binding by fluorescence quenching based FACS analysis
# Conditions: not given
row,IC50 [µM],SMILES
1,0.2,C[C@H](c1nc2ncccc2c(=O)n1-c1ccc(Cl)cc1)N(CC1CCS(=O)(=O)CC1)C(=O)Cc1ccc(F)c(C(F)(F)F)c1

# Test system: Blood
# Assay: Drug level in C57BL/6 mouse blood at 10 mg/kg, sc after 1 hr
# Type: ADME, organism-based
# Set-up: dose 10 mg/kg, route subcutaneous
# Conditions: in vivo
# Outline: as §2
row,Drug uptake [mg/kg],SMILES
1,5.6,C[C@H](c1nc2ncccc2c(=O)n1-c1ccc(Cl)cc1)N(CC1CCS(=O)(=O)CC1)C(=O)Cc1ccc(F)c(C(F)(F)F)c1

# Target: Cytochrome P450 2D6 (Homo sapiens, UniProt P10635)
# Sequence (P10635 whole entry): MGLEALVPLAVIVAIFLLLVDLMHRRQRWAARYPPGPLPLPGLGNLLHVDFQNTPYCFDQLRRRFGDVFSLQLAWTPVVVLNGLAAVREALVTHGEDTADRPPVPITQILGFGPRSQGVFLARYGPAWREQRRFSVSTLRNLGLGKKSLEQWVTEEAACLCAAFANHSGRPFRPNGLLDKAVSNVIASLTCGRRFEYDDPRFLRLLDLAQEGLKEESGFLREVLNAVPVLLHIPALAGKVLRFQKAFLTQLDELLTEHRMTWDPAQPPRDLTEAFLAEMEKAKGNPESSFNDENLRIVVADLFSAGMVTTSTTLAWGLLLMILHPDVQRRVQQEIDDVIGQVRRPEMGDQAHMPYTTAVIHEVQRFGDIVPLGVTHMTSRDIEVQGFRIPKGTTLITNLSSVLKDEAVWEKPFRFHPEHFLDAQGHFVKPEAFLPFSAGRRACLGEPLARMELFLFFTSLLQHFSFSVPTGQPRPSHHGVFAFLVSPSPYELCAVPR
# Assay: Inhibition of CYP2D6
# Type: ADME
# Conditions: not given
row,IC50 [µM],SMILES
1,> 10,C[C@H](c1nc2ncccc2c(=O)n1-c1ccc(Cl)cc1)N(CC1CCS(=O)(=O)CC1)C(=O)Cc1ccc(F)c(C(F)(F)F)c1

# Test system: not listed separately
# Assay: Mean residence time in cynomolgus monkey at 0.5 mg/kg, iv
# Type: ADME, organism-based, Macaca fascicularis
# Set-up: dose 0.5 mg/kg, route intravenous
# Conditions: in vivo
# Outline: as §1
row,MRT [h],SMILES
1,8.7,C[C@H](c1nc2ncccc2c(=O)n1-c1ccc(Cl)cc1)N(CC1CCS(=O)(=O)CC1)C(=O)Cc1ccc(F)c(C(F)(F)F)c1

# Test system: not listed separately
# Assay: Apparent oral bioavailability in rat at 2 mg/kg
# Type: ADME, organism-based
# Conditions: in vivo, read-out: Fapp
row,bioavailability [%],SMILES
1,69,C[C@H](c1nc2ncccc2c(=O)n1-c1ccc(Cl)cc1)N(CC1CCS(=O)(=O)CC1)C(=O)Cc1ccc(F)c(C(F)(F)F)c1

# Test system: not listed separately
# Assay: Mean residence time in Beagle dog at 0.5 mg/kg, iv
# Type: ADME, organism-based, Canis lupus familiaris
# Set-up: dose 0.5 mg/kg, route intravenous
# Conditions: in vivo
# Outline: as §1
row,MRT [h],SMILES
1,1.1,C[C@H](c1nc2ncccc2c(=O)n1-c1ccc(Cl)cc1)N(CC1CCS(=O)(=O)CC1)C(=O)Cc1ccc(F)c(C(F)(F)F)c1

# Test system: not listed separately
# Assay: Fraction unbound in mouse plasma
# Type: ADME, cell-free
# Conditions: not given
row,fraction unbound,SMILES
1,0.007,C[C@H](c1nc2ncccc2c(=O)n1-c1ccc(Cl)cc1)N(CC1CCS(=O)(=O)CC1)C(=O)Cc1ccc(F)c(C(F)(F)F)c1

# From ChEMBL document CHEMBL1938274, “Discovery of potent and specific CXCR3 antagonists” (Bioorg Med Chem Lett, 2012)
